Consider 17 compounds from ChEMBL document CHEMBL4364290, “Light-controlled inhibition of BRAFV600E kinase” (Eur J Med Chem, 2019).

Data set [1] addresses T1, Serine/threonine-protein kinase B-raf (Homo sapiens, UniProt P15056, V600E). As to the kind of experiment: Inhibition of human recombinant BRAF V600E mutant using MEK1 as substrate measured after 1 hr by Western blot analysis.
The test system of data set [2] is Serine/threonine-protein kinase B-raf (Homo sapiens), P15056 [V600E]. The data set is described as follows: Inhibition of BRAF V600E mutant in human SK-MEL-28 cells using peptide substrate by STK-Pamchip array-based method. In kind it is cell-based. The method, boiled down: (§1)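 SK-Mel-28 cell lysates treated with DMSO control or inhibitor, either dark (thermally adapted) or irradiated with 365 nm light; kinase activity profiled on PamGene STK peptide chips.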
Serine/threonine-protein kinase B-raf (Homo sapiens), P15056 [V600E], sequence (P15056 whole entry V600E): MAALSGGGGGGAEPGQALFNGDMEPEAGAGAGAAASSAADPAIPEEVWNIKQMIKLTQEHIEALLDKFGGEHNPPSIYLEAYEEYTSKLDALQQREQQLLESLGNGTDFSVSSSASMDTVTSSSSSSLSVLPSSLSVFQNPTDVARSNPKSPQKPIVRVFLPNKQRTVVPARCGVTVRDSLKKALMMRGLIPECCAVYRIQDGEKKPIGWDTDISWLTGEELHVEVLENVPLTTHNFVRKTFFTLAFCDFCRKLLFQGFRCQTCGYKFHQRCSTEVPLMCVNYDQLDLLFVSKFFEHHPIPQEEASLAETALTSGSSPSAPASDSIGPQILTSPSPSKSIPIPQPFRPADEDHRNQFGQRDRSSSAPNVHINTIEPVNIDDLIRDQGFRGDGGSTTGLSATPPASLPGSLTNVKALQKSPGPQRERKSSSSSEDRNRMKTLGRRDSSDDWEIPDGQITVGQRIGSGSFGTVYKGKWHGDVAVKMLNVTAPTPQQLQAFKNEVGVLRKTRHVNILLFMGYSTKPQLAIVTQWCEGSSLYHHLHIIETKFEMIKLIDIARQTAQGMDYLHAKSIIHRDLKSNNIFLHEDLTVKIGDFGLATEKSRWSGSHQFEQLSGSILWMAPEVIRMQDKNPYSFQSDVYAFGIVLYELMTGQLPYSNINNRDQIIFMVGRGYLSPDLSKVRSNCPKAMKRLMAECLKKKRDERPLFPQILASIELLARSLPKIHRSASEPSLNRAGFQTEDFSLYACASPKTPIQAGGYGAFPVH

The subject of data set [3] is A-375. As to the kind of experiment: Cytotoxicity against human A375 cells harboring BRAF V600E mutant assessed as reduction in cell viability at 10 uM incubated for 24 hrs by MTS assay. The data set is classed as functional, cell-based. The method, boiled down: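 A375 melanoma cells (BRAF V600E) exposed 24 h to 10 µM compound, thermally adapted or 365 nm-irradiated, versus DMSO control; viability by MTS assay.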

Data set [4] in a line: Half life of the compound in DMSO-d6 at 2 mg/ml measured at room temperature under 365 nm light irradiation using trans-isomer form of compound by 1H-19F NMR spectroscopic analysis. The method, boiled down: (§2)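 Cis isomer generated by 365 nm irradiation to PSS; half-life of thermal cis-to-trans relaxation followed at room temperature in DMSO, in BRAF assay buffer, or in 1:1 BRAF assay buffer/acetonitrile where solubility required.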

Data set [5] can be described thus: Half life of the compound in pH 7.5 tris HCl buffer/acetonitrile at 2 mg/ml measured at room temperature under 365 nm light irradiation using trans-isomer form of compound by 1H-19F NMR spectroscopic analysis. Summed up:
as §2

A short description of data set [6]: Drug isomerization in DMSO-d6 irradiated at 365 nm assessed as rate of thermal relaxation measured as cis isomer level at PSS at 2 mg/ml measured after 70 hrs storage in dark at room temperature by 1H-NMR spectroscopic analysis.
Data set [7] concerns the target T1, Serine/threonine-protein kinase B-raf. As to the kind of experiment: Inhibition of human recombinant N-terminal GST/His6-tagged BRAF V600E mutant (Q417 to H766 residues) expressed in Sf9 insect cells using MEK1 as substrate measured after 1 hr using light irradiated compound at 365 nm for 45 mins by Western blot analysis.
Data set [8] can be described thus: Drug isomerization in DMSO-d6 irradiated at 365 nm assessed as cis isomer level at PSS at 2 mg/ml measured after 75 mins under room temperature by 1H and 19F-NMR spectroscopic analysis.
Data set [9] is described as follows: Absorption property of the compound in DMSO assessed as maximum absorption wavelength. In kind it is physicochemical. The method, boiled down: (§3)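 λmax of the trans isomer recorded in DMSO and in BRAF assay buffer.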
The nature of data set [10]: Absorption property of the compound in pH 7.5 tris HCl buffer assessed as maximum absorption wavelength. In kind it is physicochemical. Summed up:
as §3

Data set [11] concerns the target T1, Serine/threonine-protein kinase B-raf. The data set is described as follows: Inhibition of human recombinant N-terminal GST/His6-tagged BRAF V600E mutant (Q417 to H766 residues) expressed in Sf9 insect cells using MEK1 as substrate measured after 1 hr using preheated compound at 60 degC for 30 mins by Western blot analysis.
Data set [12] is described as follows: Drug isomerization in DMSO-d6 assessed as cis isomer level at PSS at 2 mg/ml irradiated at 365 nm light measured immediately by 1H-NMR spectroscopic analysis.
Data set [13] is described as follows: Stability of the compound in DMSO-D6 at 2 mg/ml by 1H-19F NMR analysis. In kind it is physicochemical. The following applies: read-out: Stability.
Data set [14] can be described thus: Drug isomerization in DMSO-d6 irradiated at 365 nm assessed as cis isomer level at PSS at 2 mg/ml measured after 135 mins under room temperature by 1H and 19F-NMR spectroscopic analysis.
Data set [15] can be described thus: Half life of the compound in pH 7.5 tris HCl buffer at 2 mg/ml measured at room temperature under 365 nm light irradiation using trans-isomer form of compound by 1H-19F NMR spectroscopic analysis. The method, boiled down: as §2
In data set [16] the test system is Serine/threonine-protein kinase B-raf (Homo sapiens), P15056 [V600E]. The data set is described as follows: Inhibition of BRAF V600E mutant in human SK-MEL-28 using peptide as substrate using irradiated compound at 365 nm light for 45 mins by STK-Pamchip array-based method. In kind it is cell-based. The method, boiled down: as §1
Data set [17] can be described thus: Drug re-isomerization in DMSO-d6 assessed as cis isomer level at PSS at 2 mg/ml measured after 20 hrs under dark condition at room temperature using irradiated compound by 1H-NMR spectroscopic analysis.
A short description of data set [18]: Drug isomerization in bovine plasma at 10 uM measured after 20 hrs at 37 degC by LCMS analysis. The data set is classed as ADME, cell-free, Bos taurus. To be noted: cattle.
A short description of data set [19]: Thermal re-isomerization in bovine plasma assessed as trans-isomer formation at 10 uM measured after 1 hr at 37 degC using pre-irradiated compound at 365 nm light for 1 hr by LCMS analysis. The data set is classed as ADME, cell-free, Bos taurus. To be noted: cattle.
Data set [20] is described as follows: Drug isomerization in DMSO-d6 irradiated at 365 nm assessed as cis isomer level at PSS at 2 mg/ml measured after 70 mins under room temperature by 1H and 19F-NMR spectroscopic analysis.
The nature of data set [21]: Drug isomerization in DMSO-d6 irradiated at 365 nm assessed as cis isomer level at PSS at 2 mg/ml measured after 40 mins under room temperature by 1H and 19F-NMR spectroscopic analysis.
Data set [22] in a line: Drug isomerization in DMSO-d6 irradiated at 365 nm assessed as cis isomer level at PSS at 2 mg/ml measured after 100 mins under room temperature by 1H and 19F-NMR spectroscopic analysis.
Data set [23] in a line: Drug isomerization in DMSO-d6 irradiated at 365 nm assessed as cis isomer level at PSS at 2 mg/ml measured after 90 mins under room temperature by 1H and 19F-NMR spectroscopic analysis.
The nature of data set [24]: Drug isomerization in DMSO-d6 irradiated at 365 nm assessed as cis isomer level at PSS at 2 mg/ml measured after 120 mins under room temperature by 1H and 19F-NMR spectroscopic analysis.
Data set [25] is described as follows: Drug isomerization in DMSO-d6 irradiated at 365 nm assessed as cis isomer level at PSS at 2 mg/ml measured after 60 mins under room temperature by 1H and 19F-NMR spectroscopic analysis.
A short description of data set [26]: Drug isomerization in DMSO-d6 irradiated at 365 nm assessed as cis isomer level at PSS at 2 mg/ml measured after 30 mins under room temperature by 1H and 19F-NMR spectroscopic analysis.
Data set [27] can be described thus: Drug isomerization in DMSO-d6 irradiated at 365 nm assessed as rate of thermal relaxation measured as cis isomer level at PSS at 2 mg/ml measured after 18 hrs storage in dark at room temperature by 1H-NMR spectroscopic analysis.
The nature of data set [28]: Drug isomerization in DMSO-d6 irradiated at 365 nm assessed as rate of thermal relaxation measured as cis isomer level at PSS at 2 mg/ml measured after 2.5 hrs storage in dark at room temperature by 1H-NMR spectroscopic analysis.

The source made the active and inactive calls. The rule behind the calls is not given here.

T1 sequence (P15056 2-766 V600E limits assumed): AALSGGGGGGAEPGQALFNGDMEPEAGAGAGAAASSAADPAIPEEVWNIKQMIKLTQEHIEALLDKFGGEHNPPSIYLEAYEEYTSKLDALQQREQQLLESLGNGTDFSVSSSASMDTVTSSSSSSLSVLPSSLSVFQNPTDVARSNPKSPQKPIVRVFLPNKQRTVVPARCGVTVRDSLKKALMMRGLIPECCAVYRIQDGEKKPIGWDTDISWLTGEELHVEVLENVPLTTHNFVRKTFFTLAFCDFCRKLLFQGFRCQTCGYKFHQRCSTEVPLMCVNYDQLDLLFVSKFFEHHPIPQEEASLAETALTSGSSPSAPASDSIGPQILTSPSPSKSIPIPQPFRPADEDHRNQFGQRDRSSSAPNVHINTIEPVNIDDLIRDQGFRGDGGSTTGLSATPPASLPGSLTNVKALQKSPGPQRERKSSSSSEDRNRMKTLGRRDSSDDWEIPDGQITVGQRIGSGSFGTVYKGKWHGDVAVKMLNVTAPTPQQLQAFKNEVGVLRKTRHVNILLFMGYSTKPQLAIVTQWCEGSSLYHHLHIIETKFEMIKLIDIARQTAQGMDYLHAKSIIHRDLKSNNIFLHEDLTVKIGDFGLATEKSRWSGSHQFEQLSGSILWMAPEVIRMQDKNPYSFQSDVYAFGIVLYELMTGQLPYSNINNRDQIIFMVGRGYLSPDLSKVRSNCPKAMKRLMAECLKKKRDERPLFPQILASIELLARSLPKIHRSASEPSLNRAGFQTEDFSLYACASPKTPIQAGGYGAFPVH

For `COc1n[nH]c2ncc(NC(=O)c3c(F)ccc(NS(=O)(=O)c4ccccc4)c3F)cc12`, the IC50 in data set [1] came out at 22 nM. Moreover, in [2], the inhibition entry was “Active”. For the same compound, the outcome in data set [3] was Active.
In the case of `COc1n[nH]c2ncc(NC(=O)c3c(F)ccc(/N=N\c4ccccc4C)c3F)cc12`, the T1/2 in [4] is greater than 70 h; in data set [5] it was greater than 24 h. Moreover, the Drug metabolism in [6] is 62%. For the same compound, in data set [7], the IC50 was 540 nM.
As for `COc1n[nH]c2ncc(NC(=O)c3c(F)ccc(/N=N/c4ccccc4C)c3F)cc12`, the Drug metabolism in data set [8] was 60%; in data set [12], 77%; in [14], 77%. Further, the Activity in data set [9] was 335 nm; in [10] it was 334 nm. For the same compound, the IC50 in data set [11] amounted to 1700 nM. Also, the remaining at 2 mg/ml in data set [13] was greater than 95%.
On to `COc1n[nH]c2ncc(NC(=O)c3c(F)ccc(/N=N\c4ccccc4)c3F)cc12`, for which the T1/2 in data set [4] is greater than 10 h; in data set [15], 5.4 h. Moreover, the inhibition entry in [16] was “inactive”. For the same compound, the Drug metabolism in data set [17] is 36%; in data set [18] it was “Metabolite_Detected”; in [19], “Metabolite_Detected”. In addition, the IC50 in data set [7] came out at 157 nM.
Turning to `COc1ccc(/N=N\c2ccc(F)c(C(=O)Nc3cnc4[nH]nc(OC)c4c3)c2F)cc1`, the figures for the T1/2 in data set [4] and in data set [5] were greater than 10 h and greater than 24 h, respectively. In addition, the Drug metabolism in [17] came out at 79%. The IC50 in data set [7] was determined as 470 nM.
For the compound `COc1n[nH]c2ncc(NC(=O)c3c(F)ccc(/N=N/c4ccccc4F)c3F)cc12`, the Activity in data set [9] stood at 336 nm; in data set [10] it was 331 nm. In data set [11], the IC50 came to 320 nM. The Drug metabolism was found to be 71% in [12], 71% in data set [20] and 68% in [21]. Moreover, in data set [13], the remaining at 2 mg/ml was greater than 95%.
Regarding `COc1n[nH]c2ncc(NC(=O)c3c(F)ccc(/N=N/c4ccc(C)cc4)c3F)cc12`, the Drug metabolism in data set [22] was determined as 84%; in data set [12] it was 84%; in data set [20], 80%. In addition, the Activity in [9] is on record as 340 nm; in [10], 338 nm. The half-maximal inhibitory concentration (IC50) in [11] is 32 nM. Further, in data set [13], the remaining at 2 mg/ml was greater than 95%.
Regarding `COc1n[nH]c2ncc(NC(=O)c3c(F)ccc(/N=N\c4ccc(C)cc4)c3F)cc12`, the T1/2 in data set [4] was greater than 20 h; in data set [5] it was greater than 24 h. In [17], the Drug metabolism was 73%. For the same compound, the IC50 in [7] was found to be 9 nM.
Regarding `COc1ccc(/N=N\c2cccc(C(=O)Nc3cnc4[nH]nc(OC)c4c3)c2)cc1`, the T1/2 in data set [4] and in [15] was greater than 10 h each time. Besides, in data set [17], the Drug metabolism worked out at 34%. Also, the IC50 in [7] was determined as 450 nM.
Consider `COc1n[nH]c2ncc(NC(=O)c3c(F)ccc(/N=N\c4ccc(F)cc4)c3F)cc12`, for which the T1/2 is greater than 20 h in data set [4] and greater than 24 h in data set [5]. The Drug metabolism in data set [17] stood at 60%. In addition, the half-inhibitory concentration (IC50) in [7] is 8100 nM.
As for `COc1n[nH]c2ncc(NC(=O)c3c(F)ccc(/N=N/c4ccc(F)cc4)c3F)cc12`, the values for the Activity in data set [9] and in data set [10] were 335 nm and 338 nm, respectively. The Drug metabolism in data set [23] was 58%; in [12], 62%; in [24], 62%. In addition, in data set [11], the IC50 worked out at 2600 nM. Also, in data set [13], the remaining at 2 mg/ml was greater than 95%.
Regarding `COc1ccccc1/N=N/c1ccc(F)c(C(=O)Nc2cnc3[nH]nc(OC)c3c2)c1F`, the Activity turned out to be 334 nm in [9] and 327 nm in data set [10]. Further, the Drug metabolism in [23], in [25] and in data set [12] was 88% each time. Also, in data set [11], the 50% inhibitory concentration (IC50) came to 300 nM. Moreover, the remaining at 2 mg/ml in data set [13] was greater than 95%.
On to `COc1ccc(/N=N/c2ccc(F)c(C(=O)Nc3cnc4[nH]nc(OC)c4c3)c2F)cc1`, for which the Activity in data set [9] is on record as 357 nm; in [10], 341 nm. Besides, the Drug metabolism in data set [23] stood at 92%; in data set [25], 83%; in data set [12], 96%; in data set [26] it was 60%. Besides, the IC50 in [11] was 92 nM. The remaining at 2 mg/ml in data set [13] was greater than 95%.
For the compound `COc1ccccc1/N=N\c1ccc(F)c(C(=O)Nc2cnc3[nH]nc(OC)c3c2)c1F`, the T1/2 in data set [4] and in [5] was greater than 24 h in each case. The Drug metabolism in [27] is 79%. Besides, the IC50 in [7] came out at 360 nM.
Take `COc1ccc(/N=N/c2cccc(C(=O)Nc3cnc4[nH]nc(OC)c4c3)c2)cc1`: the Activity is 352 nm in data set [9] and 345 nm in [10]. For the same compound, the results for the Drug metabolism in data set [23], in [25] and in data set [12] were 94%, 92% and 73%, respectively. Further, the IC50 in [11] was 100 nM. Further, the remaining at 2 mg/ml in data set [13] is greater than 95%.
Consider `COc1n[nH]c2ncc(NC(=O)c3c(F)ccc(/N=N\c4ccccc4F)c3F)cc12`, for which the T1/2 was greater than 20 h in data set [4] and 5 h in data set [5]. The Drug metabolism worked out at 50% in data set [28] and 51% in [17]. The IC50 in data set [7] came to 660 nM.
For `CCCS(=O)(=O)Nc1ccc(F)c(C(=O)c2c[nH]c3ncc(-c4ccc(Cl)cc4)cc23)c1F`, the outcome in data set [3] was Active.
